# From PubChem BioAssay
# Only some compounds are listed: those with a hit (about 1.9% of all), similar ones and a draw of the others.
# LMPTP inh: LMPTP phosphatase inhibitors, primary screen, biochemical, fluorescence intensity, uHTS; inhibition, % at 20 µM; 0.22% of 360,000 active; Low molecular weight phosphotyrosine protein phosphatase (Homo sapiens), P24666; AID 651560, 2012; recombinant LMPTP-A, OMFP fluorogenic substrate;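 active = compounds that cut the enzyme signal by at least half of the control window in the single-dose screen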;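 also: plate controls were DMSO wells with enzyme plus substrate for no effect and substrate without enzyme for full effect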
# Target sequence (P24666 whole entry, looked up): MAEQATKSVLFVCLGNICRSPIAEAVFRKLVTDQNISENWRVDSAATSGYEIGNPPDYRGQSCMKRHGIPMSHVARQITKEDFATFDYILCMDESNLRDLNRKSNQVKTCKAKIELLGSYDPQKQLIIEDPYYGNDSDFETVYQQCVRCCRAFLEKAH
#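 material = LMPTP-A | quantity = 0.625 nM enzyme | reagent = OMFP substrate, 400 µM final | buffer or medium = Bis-Tris pH 6.0, DTT, detergent | detection = endpoint fluorescence intensity from OMFP dephosphorylation | dosing = single 20 µM dose | read-out basis = % inhibition relative to no-enzyme and uninhibited control wells | control set = no-enzyme and uninhibited controls | timing = 50 min at room temperature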
# Scp1 inh: Scp-1 phosphatase inhibitors, primary screen, biochemical, colorimetric, uHTS; Carboxy-terminal domain RNA polymerase II polypeptide A small phosphatase 1 (Homo …; Recombinant Scp1, phosphopeptide, malachite green phosphate absorbance; inhibition, % at 20 µM; 0.88% of 340,000 active; AID 493091, 2011;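 active = inhibition above about 50% at 20 µM, limit read from the data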;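 also: plate controls were DMSO wells with enzyme for no effect and wells lacking enzyme for full effect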
# Target sequence (Q9GZU7 76-261 limits assumed): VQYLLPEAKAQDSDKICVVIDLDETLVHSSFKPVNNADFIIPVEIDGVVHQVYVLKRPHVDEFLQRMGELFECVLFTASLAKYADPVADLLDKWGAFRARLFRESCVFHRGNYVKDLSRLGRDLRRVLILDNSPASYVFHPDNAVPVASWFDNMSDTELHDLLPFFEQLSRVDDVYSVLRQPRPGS
#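 Material – SCP-1 phosphatase catalytic domain, residues 76-261 · Buffer or medium – Acidic Tris acetate buffer with magnesium and detergent · Also added – Phospho 17-mer peptide substrate · Compound – single 20 µM dose, 1% DMSO · Times – 45 min room-temperature reaction, 5 min colour, 30 min stabiliser · Technique – Phosphate-binding colour reagent, absorbance read at 630 nm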
# STEP block: STEP phosphatase inhibitors, primary screen, biochemical, fluorescence intensity, uHTS; recombinant STEP, OMFP fluorogenic substrate; 0.25% of 360,000 active; inhibition, % at 20 µM;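 active = inhibition at 20 µM, scaled per plate between control wells, above about 37%, limit read from the data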;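 also: 0% = DMSO with enzyme and substrate and 100% = substrate only without enzyme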
#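 System: STEP phosphatase, cell-free reaction; Buffer or medium: Bis-Tris pH 6.0 buffer with DTT, detergent; Incubation: 20 min at room temperature, dark; Measured by: fluorescence, 480/540 nm.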
# SUMO1 PPI mod: modulators of SUMO1 protein-protein interactions, primary screen, biochemical, uHTS; inhibition, % at 20 µM; SUMO1 binding to a labelled peptide, TR-FRET, 1 h; AID 602429, 2012; Small ubiquitin-related modifier 1 (Homo sapiens), P63165; 0.33% of 360,000 active; in the data active = inhibition above about 37%
# Target sequence (P63165 whole entry, looked up): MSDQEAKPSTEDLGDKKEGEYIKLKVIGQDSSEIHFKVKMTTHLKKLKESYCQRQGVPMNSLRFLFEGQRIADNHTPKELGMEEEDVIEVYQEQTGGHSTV
# FAS-TE inh: FAS thioesterase domain inhibitors, primary screen, biochemical, fluorescence intensity, uHTS; Fatty acid synthase (Homo sapiens), P49327; recombinant FAS-TE, OMFH fluorogenic substrate, fluorescence endpoint; inhibition, % at 15 µM; 0.67% of 360,000 active; AID 602261, 2012;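 active = compounds whose normalised, plate-corrected inhibition of enzyme fluorescence in the single-dose primary screen is 50% or more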;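 also: 0% = DMSO with enzyme and 100% = substrate without enzyme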
# * = called active by the depositor; nt = no result given.
SMILES,LMPTP inh,Scp1 inh,STEP block,SUMO1 PPI mod,FAS-TE inh
O=c1cc(O)n(C2CCCCCC2)c(=O)[nH]1,0.6,-0.9,0.0,2.9,-0.8
c1ccc(-c2ncnc3ccccc23)cc1,-1.7,-4.7,0.5,-19.6,-5.7
Nc1c(C(=O)NCc2ccc3c(c2)OCO3)c2nc3ccccc3nc2n1CCCN1CCOCC1,-1.6,-3.7,14.7,46.6*,26.3
C[C@@H]1CNC(=O)c2c(C(=O)N[C@H](C)c3ccccc3)ncn21,0.5,nt,0.2,2.4,-6.5
CC(C)C[C@@]12C(=O)N(c3cccc(F)c3)C(=O)N1[C@H](c1ccc(Cl)cc1)[C@@H]1C(=O)N(C3CCCCC3)C(=O)[C@@H]12,-1.1,-8.6,-1.8,2.4,62.2*
CC(=O)c1ccccc1NC(=O)c1cc(S(=O)(=O)N2CCOCC2)ccc1N1CCCC1,0.0,-8.6,3.7,-52.8,35.3
O=c1cc2c(=O)oc3cc(O)c(O)oc3c2c(O)c1O,60.6*,85.5*,96.4*,21.9,-3.7
Cc1nc2cc(C(F)(F)F)ccc2n1CCNc1nc(-c2ccc(F)cc2)cs1,-0.5,-0.5,-1.5,-0.3,9.3
COc1ccc(NC(=O)CSc2n[nH]c(=O)n2C2CC2)cc1Cl,1.4,3.7,1.0,-0.9,-4.8
Cc1oc(-c2cc(F)ccc2F)nc1CN1CCN(c2cnccn2)CC1,0.2,4.2,-0.7,43.8*,-2.1
CC1(C(=O)NS(=O)(=O)c2cccc(Cl)c2)CCN1C(=O)c1ccccc1CCc1ccccc1 (configuration not stated),-1.2,nt,-4.9,0.8,-2.6
O=C(CSc1nc2ccccc2n1CCc1ccccc1)c1ccc(O)c(O)c1,78.9*,69.0*,82.8*,73.0*,25.0
CC[n+]1c(/C=C/N(C)c2ccccc2)n(-c2ccccc2)c2ccc(-c3nc4ccccc4s3)cc21,83.2*,32.0,10.2,-84.4,-9.3
O=C1C=C(Nc2ccc(F)cc2)c2ccccc2C1=O,5.0,-0.1,7.4,-39.3,22.3
Nn1c(SCC(=O)Nc2c(F)cc(F)cc2Br)nnc1C1CCCCC1,0.3,0.3,4.5,46.1*,-5.0
CCC1CCCCN1CCCNC(=O)CN1C(=O)COc2ccc(S(=O)(=O)N3CCC(C)CC3)cc21 (configuration not stated),-2.8,0.6,-1.2,40.2*,-7.5
CCn1c(C)[n+](CC(O)COCC2CC=CCC2)c2ccccc21 (configuration not stated),-0.3,86.5*,-3.0,-0.3,-4.7
O=c1cc(-c2ccccc2Cl)oc2c(NS(=O)(=O)c3cc(Cl)cc(Cl)c3O)ccc(O)c12,3.9,-2.3,-1.1,36.9,67.5*
CNc1nc(NC)c2cn[nH]c2n1,63.0*,-7.6,-1.6,-2.1,-5.2
COC(=O)C(Cc1c[nH]c2ccccc12)NC(=O)c1cc(-c2ccc(OC)c(OC)c2)oc1C (configuration not stated),0.7,-16.7,5.2,0.6,24.5
CCOc1ccc(NC2=CC(=O)C(=O)c3ccccc32)cc1,5.4,56.7*,19.5,-18.7,15.8
CCc1nnc(NC(=O)CSc2ncnc3c2oc2ccccc23)s1,1.3,-6.5,-0.4,65.5*,-0.1
CC1(C)CC(N2CCCC2)=CC(=[N+]2CCCCC2)C1,-1.1,1.2,-2.1,1.9,-5.6
CN(C)CCNc1ccc2ncn3c4ccc(O)cc4c(=O)c1c23,62.6*,-13.3,-5.8,-58.8,-62.2
CC1(C)CC(=O)C=C(c2ccc(COC(=O)c3ccc(-c4ccccc4)cc3)cc2)C1=O,1.8,nt,2.1,-0.4,31.4
Cc1ccc(S(=O)(=O)N2CCN(c3nc(-c4cccs4)nc4ccccc34)CC2)cc1,1.5,nt,0.9,11.5,46.6
